Data as given in ChEMBL document CHEMBL5344428, “Discovery, Crystallographic Studies, and Mechanistic Investigations of Novel Phenylalanine Derivatives Bearing a Quinazolin-4-one Scaffold as Potent HIV Capsid Modulators” (J Med Chem, 2023).

Columns and labels:
[1] = system: Human immunodeficiency virus 2; assay: Antiviral activity against HIV-2 ROD infected in human MT4 cells assessed as protection against virus induced cytopathic effect; assay type: functional, organism-based; conditions: Human immunodeficiency virus 2, ROD
Procedure, shortened: (§1)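 MT-4 cells were infected with HIV-1 IIIB or HIV-2 ROD, and cell viability was read by MTT. […] Each value was run in at least triplicate and averaged from at least three independent experiments.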

[2] = Selectivity ratio of EC50 for antiviral activity against HIV1 IIIB infected in human MT4 cells to EC50 for antiviral activity against HIV2 ROD infected in human MT4 cells; assay type: toxicity, cell-based
Procedure, shortened: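 Ratio is EC50 against HIV-1 IIIB divided by EC50 against HIV-2 ROD. Both EC50 values come from MTT-read protection of infected MT-4 cells.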

[3] = Cytotoxicity against human MT4 cells assessed as reduction in cell viability; assay type: toxicity, cell-based
Procedure, shortened: (§2)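 Uninfected MT-4 cells were exposed to compound, and viability was read by the MTT method. […] Each value was run in at least triplicate and averaged from at least three independent experiments.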

[4] = Selectivity index, ratio of CC50 for cytotoxicity against human MT4 cells to EC50 for antiviral activity against HIV2 ROD infected in human MT4 cells; assay type: toxicity, cell-based; conditions: read-out: Ratio CC50/EC50
Procedure, shortened: (§3)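 SI is CC50 divided by EC50. CC50 comes from MTT viability of uninfected MT-4 cells. EC50 comes from MTT-read protection of MT-4 cells infected with HIV-1 IIIB or HIV-2 ROD. Each value was run in at least triplicate.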

[5] = Selectivity index, ratio of CC50 for cytotoxicity against human MT4 cells to EC50 for antiviral activity against HIV1 IIIB infected in human MT4 cells; assay type: toxicity, cell-based; conditions: read-out: Ratio CC50/EC50; procedure, shortened: as §3
[6] = system: Human immunodeficiency virus 1; assay: Antiviral activity against HIV-1 IIIB infected in human MT4 cells assessed as protection against virus induced cytopathic effect; assay type: functional, organism-based; conditions: Human immunodeficiency virus 1, IIIB; procedure, shortened: as §1
[7] = system: Human immunodeficiency virus 2; assay: Antiviral activity against HIV2 ROD infected in human MT4 cells assessed as reduction in virus induced cytopathic effect measured after 5 days by MTT assay; assay type: functional, organism-based; conditions: Human immunodeficiency virus 2, ROD, MT4, 120 h; procedure, shortened: as §1
[8] = Cytotoxicity against human MT4 cells assessed as reduction in cell viability incubated for 5 days by MTT assay; assay type: toxicity, cell-based; conditions: MT4 cells, time 5 day; procedure, shortened: as §2
[9] = system: Human immunodeficiency virus 1; assay: Antiviral activity against HIV1 IIIB infected in human MT4 cells assessed as reduction in virus induced cytopathic effect measured after 5 days by MTT assay; assay type: functional, organism-based; conditions: Human immunodeficiency virus 1, IIIB, MT4, 120 h; procedure, shortened: as §1

EC50 [1] [µM]	EC50 [6] [µM]	Structure (SMILES)	Ratio EC50 [2]	CC50 [3] [µM]	selectivity ratio [4]	selectivity ratio [5]	EC50 [7] [µM]	CC50 at 120 h [8] [µM]	EC50 [9] [µM]
0.35	0.86	COc1ccc(N(C)C(=O)[C@H](Cc2cc(F)cc(F)c2)NC(=O)CN2CCN(S(=O)(=O)c3ccc(Br)cc3)CC2)cc1	2.46	13.2	37.8	15.4			
0.17	1.49	COc1ccc(N(C)C(=O)[C@H](Cc2cc(F)cc(F)c2)NC(=O)CN2CCN(S(=O)(=O)c3cccc([N+](=O)[O-])c3)CC2)cc1	8.76	83.9	493	56.3			
1.19	2.84	COc1ccc(N(C)C(=O)[C@H](Cc2cc(F)cc(F)c2)NC(=O)CN2CCN(S(=O)(=O)c3ccccc3[N+](=O)[O-])CC2)cc1	2.39	94.9	79.7	33.4			
0.14	0.52	COc1ccc(N(C)C(=O)[C@H](Cc2cc(F)cc(F)c2)NC(=O)CN2CCN(S(=O)(=O)c3ccccc3N)CC2)cc1	3.71	63.6	454	122			
0.1	0.2	COc1ccc(N(C)C(=O)[C@H](Cc2cc(F)cc(F)c2)NC(=O)CN2CCN(S(=O)(=O)c3ccccc3)CC2)cc1	2	114	1140	570			
0.05	0.12	COc1ccc(N(C)C(=O)[C@H](Cc2cc(F)cc(F)c2)NC(=O)CN2CCN(S(=O)(=O)c3ccc(N)cc3)CC2)cc1	2.4	117	2340	977			
0.36	0.79	COc1ccc(N(C)C(=O)[C@H](Cc2cc(F)cc(F)c2)NC(=O)CN2CCN(S(=O)(=O)c3ccc(F)cc3)CC2)cc1	2.19	19.2	53.3	24.3			
0.44	0.93	COc1ccc(N(C)C(=O)[C@H](Cc2cc(F)cc(F)c2)NC(=O)CN2CCN(S(=O)(=O)c3ccc(Cl)cc3)CC2)cc1	2.11	9.05	20.6	9.73			
0.03	0.21	COc1ccc(N(C)C(=O)[C@H](Cc2cc(F)cc(F)c2)NC(=O)CN2CCN(S(=O)(=O)c3ccc(NC(C)=O)cc3)CC2)cc1	7	91.6	3050	436			
0.48	1.01	COc1ccc(N(C)C(=O)[C@H](Cc2cc(F)cc(F)c2)NC(=O)CN2CCN(S(=O)(=O)c3ccc([N+](=O)[O-])cc3)CC2)cc1	2.1	14.8	30.9	14.7			
		COc1ccc(N(C)C(=O)[C@H](Cc2cc(F)cc(F)c2)NC(=O)CN(C(=O)Cc2c(C)[nH]c3ccccc23)C2CC2)cc1	0.18		6	36	17.3	112	3.08
0.12	0.91	COc1ccc(N(C)C(=O)[C@H](Cc2cc(F)cc(F)c2)NC(=O)CN2CCN(S(=O)(=O)c3ccc(C)cc3)CC2)cc1	7.58	> 204	> 1700	> 224			
		COc1ccc(-n2c(SCc3ccccn3)nnc2[C@H](Cc2ccccc2)NC(=O)Cc2c(C)[nH]c3ccccc23)cc1	0.63		6	9	4.16	24.2	2.61
0.11	0.16	COc1ccc(N(C)C(=O)[C@H](Cc2cc(F)cc(F)c2)NC(=O)CN2CCN(S(=O)(=O)c3cccc(N)c3)CC2)cc1	1.45	109	987	679			
		COc1ccc(N(C)C(=O)[C@H](Cc2ccccc2)NC(=O)CN2CCN(C(=O)Cc3c[nH]c4ccc(F)cc34)CC2=O)cc1	4.83		19.9	4.13	4.52	90.1	21.8
		COc1ccc(N(C)C(=O)[C@H](Cc2cc(F)cc(F)c2)NC(=O)CN2CCN(C(=O)Cc3c[nH]c4ccccc34)CC2=O)cc1	1.67		3.28	1.97	17.6	57.8	29.4

EC50 [1] [µM]	EC50 [6] [µM]	Structure (SMILES)	Ratio EC50 [2]	CC50 [3] [µM]	selectivity ratio [4]	selectivity ratio [5]	EC50 [7] [µM]	CC50 at 120 h [8] [µM]	EC50 [9] [µM]
		COc1ccc(N(C)C(=O)[C@H](Cc2cc(F)cc(F)c2)NC(=O)CN2CCN(C(=O)Cc3c(C)[nH]c4ccccc34)CC2=O)cc1	1.06		3.91	3.69	19.7	76.9	20.8
		C#CCSc1nnc([C@H](Cc2ccccc2)NC(=O)Cc2c(C)[nH]c3ccccc23)n1-c1ccc(OC)cc1	0.52		6	12	3.94	24.7	2.05
		COc1ccc(-n2c([C@H](Cc3cc(F)cc(F)c3)NC(=O)CN3CCN(S(=O)(=O)c4ccc([N+](=O)[O-])cc4)CC3)nc3cc(Cl)ccc3c2=O)cc1	1.48		> 403	> 278	0.4	> 163	0.59
		COc1ccc(N(C)C(=O)[C@H](Cc2ccccc2)NC(=O)Cn2ccc(N)cc2=O)cc1	1.47		13.2	8.98	19.7	261	29.1
		COc1ccc(N(C)C(=O)[C@H](Cc2cc(F)cc(F)c2)NC(=O)CN(Cc2ccc(C#N)cc2)C(=O)Cc2c[nH]c3ccc(Br)cc23)cc1	0.36		6	16	15.7	87.6	5.61
		COc1ccc(-n2c(S)nnc2[C@H](Cc2ccccc2)NC(=O)Cc2c(C)[nH]c3ccccc23)cc1	0.47		13	27	10.6	133	4.94
		COc1ccc(N(C)C(=O)[C@H](Cc2cc(F)cc(F)c2)NC(=O)CN(CC2CCCCC2)C(=O)Cn2nc(C(F)(F)F)cc2C)cc1	1.22		2	2	24.9	45.7	30.3
		COc1ccc(-n2c([C@H](Cc3ccccc3)NC(=O)CN3CCN(S(=O)(=O)c4ccc(N)cc4)CC3)nc3cc(Cl)ccc3c2=O)cc1	6.1		> 1740	> 291	0.1	> 178	0.61
		COc1ccc(-n2c(SCCS(C)(=O)=O)nnc2[C@H](Cc2ccccc2)NC(=O)Cc2c(C)[nH]c3ccccc23)cc1	0.24		10	42	16	162	3.87
		COc1ccc(-n2c(SCCC3OCCCO3)nnc2[C@H](Cc2ccccc2)NC(=O)Cc2c(C)[nH]c3ccccc23)cc1	0.25		5	20	6.65	32.3	1.64
		COc1ccc(N(C)C(=O)[C@H](Cc2ccccc2)NC(=O)Cn2ccc(NC(=O)c3ccc(C)cc3)cc2=O)cc1	1.25		2.85	2.28	20.5	58.3	25.6
		COc1ccc(-n2c(SCC(N)=O)nnc2[C@H](Cc2ccccc2)NC(=O)Cc2c(C)[nH]c3ccccc23)cc1	0.24		32	135	3.74	118	0.88
		COc1ccc(-n2c(SCc3ccc(S(N)(=O)=O)cc3)nnc2[C@H](Cc2ccccc2)NC(=O)Cc2c(C)[nH]c3ccccc23)cc1	0.72		> 55	> 76	3.42	> 187	2.47
		COc1ccc(N(C)C(=O)[C@H](Cc2cc(F)cc(F)c2)NC(=O)CN2CCN(C(=O)c3ccc(NC(=O)C4CC4)cc3)CC2=O)cc1	0.95		5.87	6.17	15.1	88.6	14.4
		COc1ccc(N(C)C(=O)[C@H](Cc2cc(F)cc(F)c2)NC(=O)Cn2ccc(N)cc2=O)cc1	0.34		> 17.1	> 49.6	15.6	> 266	5.36
